One may read the IC50 as the concentration that inhibits the measured activity by half. Usually CC50 stands for the concentration at which the toxic effect on the cells reaches its halfway point. By AUC is commonly meant the area under the concentration-time curve, a measure of exposure. The bioavailability is the share of a dose that reaches the circulation, judged against a reference dose that is usually intravenous. As usually defined, the Tmax is the time from dosing to the highest level. Broadly, the half-life is how long it takes for the measured level to halve. Usually clearance stands for a measure of how efficiently the substance is removed, as volume per time.

Series [1] deals with Middle East respiratory syndrome-related coronavirus. Nature of the series: Antiviral activity against Middle East respiratory syndrome coronavirus MERS-CoV/KOR/KNIH/002_05_2015 infected in African green monkey Vero cells assessed as reduction in virus induced cytopathic effect after 24 hrs by immunofluorescence assay. The class given is functional, organism-based. The conditions noted are these: MERS-CoV/KOR/KNIH/002_05_2015, Vero.

For another series, the system named is Vero. Nature of the series: Cytotoxicity against African green monkey Vero cells infected with Middle East respiratory syndrome coronavirus MERS-CoV/KOR/KNIH/002_05_2015 assessed as reduction in cell viability. The series is classed as cell-based. Conditions: chlorocebus sabaeus.
A short description of series [2]: AUC in rat at 2 mg/kg, iv. The class given is ADME, organism-based. The arrangement: dose 2 mg/kg. The conditions noted are these: in vivo. The method, boiled down:
(§1)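 Rat pharmacokinetic study with separate intravenous (2 mg/kg) and oral (5 mg/kg) dosing arms; reported parameters are means from three rats per experiment.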

The nature of series [3]: Cytotoxicity against CHO-K1 cells. The series is classed as cell-based, Cricetulus griseus. The conditions noted are these: chinese hamster. The method, boiled down:
(§2)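 Cytotoxicity values are given in µM, each against a named cell line: Vero (African green monkey kidney), HFL-1 (human embryonic lung), L929 (NCTC clone 929 mouse fibroblast), NIH 3T3 (mouse embryonic fibroblast) and CHO-K1 (Chinese hamster ovary).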

For series [4], the target named is Voltage-gated inwardly rectifying potassium channel KCNH2 (Homo sapiens, UniProt Q12809). The series can be described thus: Modulation of human ERG.
Series [5] can be described thus: Oral bioavailability in rat at 5 mg/kg. The conditions noted are these: in vivo. The class given is ADME, organism-based. The method, boiled down:
(§3)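 Rats were dosed intravenously at 2 mg/kg or orally at 5 mg/kg. Each parameter is the mean of experiments in three rats.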

Series [6] is described as follows: Cytotoxicity against mouse L929 cells. The class given is cell-based. In short, it runs like this:
as §2

Series [7] is described as follows: Metabolic stability in human microsomes assessed as parent compound remaining incubated for 30 mins. Conditions: read-out: Stabilty. The series is classed as ADME, Microsome. In short, it runs like this: (§4)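 Mouse or human liver microsomes were incubated with the compound for 30 min. The read-out is the percentage of original compound remaining.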
Series [8] in a line: Cmax in rat at 5 mg/kg, po. The arrangement: route oral, dose 5 mg/kg. The series is classed as ADME, organism-based. Conditions: in vivo. In short, it runs like this:
as §3

A short description of series [9]: Cytotoxicity against mouse NIH/3T3 cells. The class given is cell-based, NIH3T3. The method, boiled down: as §2
Series [10] can be described thus: Cytotoxicity against human HFL-1 cells. The series is classed as cell-based, HFL1. The method, boiled down: as §2
The nature of series [11]: Volume of distribution at steady state in rat at 2 mg/kg, iv. The class given is ADME, organism-based. Conditions: in vivo, read-out: Vdss. In short, it runs like this:
as §3

Series [12] in a line: Metabolic stability in mouse microsomes assessed as parent compound remaining incubated for 30 mins. The class given is ADME, Microsome. The conditions noted are these: read-out: Stabilty. In short, it runs like this: as §4
Series [13] can be described thus: AUC in rat at 5 mg/kg, po. The class given is ADME, organism-based. Also on record: dose 5 mg/kg. The conditions noted are these: in vivo. In short, it runs like this: as §1
The next series can be described thus: in vivo. Conditions: rat, po, 5 mg/kg.
Series [14] can be described thus: Cytotoxicity against African green monkey Vero cells. The series is classed as cell-based. Conditions: chlorocebus sabaeus. In short, it runs like this: as §2
The nature of series [15]: Half life in rat at 2 mg/kg, iv. The class given is ADME, organism-based. The conditions noted are these: in vivo. In short, it runs like this:
as §3

The nature of series [16]: Half life in rat at 5 mg/kg, po. The class given is ADME, organism-based. Conditions: in vivo. In short, it runs like this: as §3
Series [17] can be described thus: Clearance in rat at 2 mg/kg, iv. The series is classed as ADME, organism-based. Conditions: in vivo. The method, boiled down: as §3

Voltage-gated inwardly rectifying potassium channel KCNH2, sequence (Q12809 whole entry): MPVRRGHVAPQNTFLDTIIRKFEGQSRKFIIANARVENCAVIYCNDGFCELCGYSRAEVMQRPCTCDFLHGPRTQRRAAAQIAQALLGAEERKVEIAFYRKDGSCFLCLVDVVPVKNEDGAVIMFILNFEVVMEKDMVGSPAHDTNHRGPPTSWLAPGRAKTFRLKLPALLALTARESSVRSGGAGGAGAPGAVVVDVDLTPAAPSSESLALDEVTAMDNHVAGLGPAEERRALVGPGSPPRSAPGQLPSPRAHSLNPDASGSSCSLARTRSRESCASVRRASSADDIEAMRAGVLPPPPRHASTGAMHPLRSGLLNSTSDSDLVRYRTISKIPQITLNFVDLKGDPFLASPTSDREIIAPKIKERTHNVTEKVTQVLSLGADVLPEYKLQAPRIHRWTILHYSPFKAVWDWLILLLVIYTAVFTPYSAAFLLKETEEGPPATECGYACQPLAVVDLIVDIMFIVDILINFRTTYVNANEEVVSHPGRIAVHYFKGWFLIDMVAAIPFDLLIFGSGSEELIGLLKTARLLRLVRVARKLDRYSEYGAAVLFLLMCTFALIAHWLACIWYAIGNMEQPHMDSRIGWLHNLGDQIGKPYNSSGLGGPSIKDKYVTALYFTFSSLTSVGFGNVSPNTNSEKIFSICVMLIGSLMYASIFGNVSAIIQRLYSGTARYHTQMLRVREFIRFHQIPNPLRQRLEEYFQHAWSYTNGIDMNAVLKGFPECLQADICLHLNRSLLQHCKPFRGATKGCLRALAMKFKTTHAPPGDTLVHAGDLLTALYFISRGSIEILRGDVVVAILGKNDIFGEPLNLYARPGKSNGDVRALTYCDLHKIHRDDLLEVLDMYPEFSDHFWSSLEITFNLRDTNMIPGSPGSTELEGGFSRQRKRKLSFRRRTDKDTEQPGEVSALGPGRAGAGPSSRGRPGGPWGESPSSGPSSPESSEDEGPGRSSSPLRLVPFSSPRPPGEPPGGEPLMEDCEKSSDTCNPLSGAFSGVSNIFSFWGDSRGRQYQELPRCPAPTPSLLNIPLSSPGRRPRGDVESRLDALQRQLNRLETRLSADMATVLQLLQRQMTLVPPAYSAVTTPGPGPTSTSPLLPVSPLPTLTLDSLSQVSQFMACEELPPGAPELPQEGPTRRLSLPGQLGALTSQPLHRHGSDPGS

Consider `CC(=O)Nc1ccc2ncnc(Nc3ccc(F)c(Cl)c3)c2c1`, for which the IC50 in series [1] is > 25 µM.
Turning to `COc1cccc(CNc2ccc3ncnc(Nc4ccc(F)c(Cl)c4)c3c2)c1`, the half-inhibitory concentration (IC50) in series [1] turned out to be 5.6 µM. In the series with Vero, the CC50 was > 25 µM.
As for `COc1cccc(CNc2ccc3ncnc(Nc4ccc(C#N)cc4)c3c2)c1`, the IC50 in series [1] was > 25 µM. Further, the cytotoxic concentration (CC50) with Vero is > 25 µM.
In the case of `Fc1ccc(Nc2ncnc3ccc(NC4CCCCC4)cc23)cc1Cl`, in [1], the concentration for half-maximal inhibition (IC50) stood at 15 µM. Further, in the series on Vero, the CC50 was > 25 µM.
With `COc1cccc(CNc2ccc3ncnc(Nc4ccc(F)cc4)c3c2)c1`, the IC50 in series [1] came out at 22.7 µM. Also, the CC50 in the series on Vero is > 25 µM.
On the same counts, the results for `Fc1ccc(CNc2ccc3ncnc(Nc4ccc(F)c(Cl)c4)c3c2)cc1` are 4.6 µM and 14.4 µM.
In the case of `N#Cc1cccc(/C=C/C(=O)Nc2ccc3ncnc(Nc4ccc(F)c(Cl)c4)c3c2)c1`, the half-inhibitory concentration (IC50) in series [1] was > 25 µM.
On the same count and under the same terms, to `COc1cccc(CNc2ccc3ncnc(Nc4cccc(C(C)=O)c4)c3c2)c1` belongs > 25 µM.
As for `O=[N+]([O-])c1cccc(CNc2ccc3ncnc(Nc4ccc(F)c(Cl)c4)c3c2)c1`, in series [1], the half-inhibitory concentration (IC50) stood at 6.1 µM. Moreover, the 50% cytotoxic concentration (CC50) in the series with Vero is > 25 µM.
As to `Fc1ccc(CNc2ccc3ncnc(Nc4ccc(F)c(Cl)c4)c3c2)cc1F`, the IC50 in [1] is 4.6 µM. Besides, the CC50 in the series with Vero stood at 23 µM.
On the same counts, the results for `O=[N+]([O-])c1cccc(CNc2ccc3ncnc(Nc4ccc(C(F)(F)F)cc4)c3c2)c1` are 3.7 µM and > 25 µM.
Take `COc1cc2ncnc(Nc3ccc(F)c(Cl)c3)c2cc1NCc1cccc(C#N)c1`: the IC50 in series [1] is 5.8 µM. Further, the CC50 in the series on Vero stood at 13.2 µM.
On the same counts, the results for `N#Cc1cccc(CNc2ccc3ncnc(Nc4ccc(C(F)(F)F)cc4)c3c2)c1` are 3.6 µM and > 25 µM.
`Oc1ccccc1CNc1ccc2ncnc(Nc3ccc(F)c(Cl)c3)c2c1`: the IC50 in series [1] was 3.6 µM.
With `Fc1ccc(Nc2ncnc3ccc(NCc4cccc(C(F)(F)F)c4)cc23)cc1Cl`, the IC50 in [1] was 2.3 µM. Also, in the series with Vero, the CC50 was 9.2 µM.
On the same counts, the results for `COc1ccccc1CNc1ccc2ncnc(Nc3ccc(F)c(Cl)c3)c2c1` are 3.8 µM and > 25 µM.
`N#Cc1cccc(C(=O)Nc2ccc3ncnc(Nc4ccc(F)c(Cl)c4)c3c2)c1`: the 50% inhibitory concentration (IC50) in series [1] was > 25 µM.
With `O=[N+]([O-])c1ccc(CNc2ccc3ncnc(Nc4ccc(F)c(Cl)c4)c3c2)cc1`, in series [1], the concentration for half-maximal inhibition (IC50) amounted to 2.7 µM. For the same compound, in the series with Vero, the 50% cytotoxic concentration (CC50) was > 25 µM.
As for `O=[N+]([O-])c1ccccc1CNc1ccc2ncnc(Nc3ccc(F)c(Cl)c3)c2c1`, in series [1], the half-inhibitory concentration (IC50) was 3.3 µM. Besides, the CC50 in the series with Vero is > 25 µM.
Take `N#Cc1cccc(CNc2cc3c(Nc4ccc(F)c(Cl)c4)ncnc3cc2O)c1`: the 50% inhibitory concentration (IC50) in [1] is > 25 µM. For the same compound, the 50% cytotoxic concentration (CC50) in the series on Vero was > 25 µM.
For `N#Cc1ccc(CNc2ccc3ncnc(Nc4ccc(C(F)(F)F)cc4)c3c2)cc1`, in series [1], the IC50 is 4.1 µM. Also, the CC50 in the series on Vero was > 25 µM.
For the compound `O=[N+]([O-])c1ccc(CNc2ccc3ncnc(Nc4ccc(C(F)(F)F)cc4)c3c2)cc1`, the IC50 in series [1] turned out to be 3.3 µM. In addition, the cytotoxic concentration (CC50) with Vero was > 25 µM.
For `COc1cccc(CNc2ccc3ncnc(Nc4cccc(Cl)c4)c3c2)c1`, the IC50 in series [1] was > 25 µM. The 50% cytotoxic concentration (CC50) in the series on Vero stood at 23 µM.
`N#Cc1cccc(CNc2ccc3ncnc(Nc4ccc(F)c(Cl)c4)c3c2)c1`: the results for the exposure (AUC) in series [2] and in series [13] were 1110 ng·h/mL and 570 ng·h/mL, respectively. Further, the cytotoxic concentration (CC50) in [3], in series [6], in [9], in series [10] and in [14] was > 100 µM in each case. Besides, the Activity in [4] was > 50 µM. This compound also came in with a bioavailability in series [5] of 21%. Also, the 50% inhibitory concentration (IC50) in [1] is 0.157 µM. Further, the remaining at 0.5 h in series [7] stood at 56.4%; in [12] it was 60.7%. Further, the Cmax in series [8] is 0.2 µg/h. The Vd in series [11] stood at 6.3 L/kg. In the series “in vivo”, the Tmax was 2 h. Moreover, the half-life was 5.9 h in series [15] and 5.5 h in series [16]. In series [17], this compound showed a clearance of 28.8 mL/min/kg.
Consider `N#Cc1ccccc1CNc1ccc2ncnc(Nc3ccc(C(F)(F)F)cc3)c2c1`, for which the IC50 in series [1] was > 25 µM. For the same compound, in the series with Vero, the CC50 was > 25 µM.
For the compound `NC(=O)c1cccc(CNc2ccc3ncnc(Nc4ccc(F)c(Cl)c4)c3c2)c1`, in [1], the half-maximal inhibitory concentration (IC50) was > 25 µM.
With `COc1cccc(CNc2ccc3ncnc(Nc4ccc(C(F)(F)F)cc4)c3c2)c1`, the IC50 in series [1] came to 1.8 µM. Besides, the cytotoxic concentration (CC50) in the series on Vero is > 25 µM.
The matching figures for `N#Cc1ccc(CNc2ccc3ncnc(Nc4ccc(F)c(Cl)c4)c3c2)cc1`: 4.8 µM and > 25 µM.
Consider `COc1cccc(CNc2ccc3ncnc(Nc4ccc(Br)cc4)c3c2)c1`, for which, in series [1], the IC50 came to 7.4 µM. The CC50 in the series with Vero was > 25 µM.
The matching figures for `N#Cc1ccccc1CNc1ccc2ncnc(Nc3ccc(F)c(Cl)c3)c2c1`: > 25 µM and > 25 µM.
In the case of `CCCCN(CCCC)c1ccc2ncnc(Nc3ccc(F)c(Cl)c3)c2c1`, the IC50 in [1] was > 25 µM.

The values are drawn from ChEMBL document CHEMBL4665738, “Identification of 4-anilino-6-aminoquinazoline derivatives as potential MERS-CoV inhibitors” (Bioorg Med Chem Lett, 2020).
